Tests used:
[1] = Partition coefficient (logP); format: physicochemical; conditions: octanol/water
[2] = system: Rattus norvegicus; assay: Concentration required to reduce mean arterial blood pressure in rat after intravenous administration.; format: functional; conditions: Artery
In short: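 Male Sprague-Dawley rats (350-400 g), urethane 1.25 g/kg ip, tracheal cannula. Carotid catheter records mean arterial pressure continuously; heart rate taken from the pressure wave. Dosing through femoral vein, 1 mL/kg over 20 s. Change expressed as percent of basal; ED20 (dose giving 20% MABP fall) taken from the dose-response curve.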

[3] = species: Rattus norvegicus; assay: Selectivity index as the ratio of doses requires to induce a reduction in MABP and that required to prevent ECG changes.; format: functional
In short: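 Ratio of the iv ED20 for a 20% fall in mean arterial pressure to the iv ED50 for preventing ECG changes, both measured in urethane-anesthetized rats.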

[4] = species: Oryctolagus cuniculus; assay: Vasorelaxation activity in the isolated endothelium-denuded rabbit aorta; format: functional
In short: (§1)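 Endothelium-denuded rabbit aortic strips, precontracted to a stable plateau, then given increasing concentrations cumulatively in the organ chamber; IC50 calculated from the concentration-response curves.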

[5] = species: Rattus norvegicus; assay: Inhibition of vasopressin-induced ECG changes in rat; format: functional
In short: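 Urethane-anesthetized (1.25 g/kg ip) male Sprague-Dawley rats, lead II ECG. Arg8-vasopressin 1 IU/kg iv (1 mL/kg over 20 s) given 10 min after iv drug or vehicle (GTN 1 min before). T-wave rise measured in mV. 8 rats per dose; percent inhibition against mean control; ED50 from dose-effect regression line.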

[6] = system: Rattus norvegicus; assay: Inhibition of methacholine-induced ECG changes in the anesthetized rat after intravenous administration.; format: functional
In short: (§2)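 Urethane-anesthetized male Sprague-Dawley rats, lead II ECG. Methacholine 8.0 µg in 0.02 mL over 1 s delivered into coronary arteries via a tube passed through the right carotid artery into the coronary ostia; S-T elevation measured in mV. Injection repeated at intervals after a single iv or oral dose. Five rats per dose; percent inhibition over basal; ED50.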

[7] = system: Rattus norvegicus; assay: Inhibition of methacholine-induced ECG changes in the anesthetized rat after oral administration.; format: functional; in short: as §2
[8] = species: Oryctolagus cuniculus; assay: Compound was tested for vasorelaxation activity in the isolated endothelium-denuded rabbit aorta; format: functional; in short: as §1

| Compound | logP [1] | IC50 [4] | IC50 [8] | ED20 [2] | Selectivity index [3] | ED50 [5] | ED50 [6] | ED50 [7] |
| --- | --- | --- | --- | --- | --- | --- | --- | --- |
| O=C1c2cc([N+](=O)[O-])ccc2OCN1CCO[N+](=O)[O-] | 1.57 | 21 nM |  | 0.076 mg/kg | 1.2 | 0.064 mg/kg |  |  |
| O=C1c2ccc(C(F)(F)F)cc2OCN1CCO[N+](=O)[O-] | 2.73 |  | 220 nM | > 0.3 mg/kg | 200 | 0.0015 mg/kg | 0.082 mg/kg | > 0.3 mg/kg |
| CN(C)/C=N/c1ccc2c(c1)C(=O)N(CCO[N+](=O)[O-])CO2 |  | 640 nM |  | 1.27 mg/kg | 131 |  | 0.0171 mg/kg | > 0.3 mg/kg |
| O=C1c2ccccc2OCN1CCCCCO[N+](=O)[O-] |  | 98 nM |  | 0.73 mg/kg | 13 |  |  |  |
| O=C1c2ccccc2OCN1CCCO[N+](=O)[O-] |  | 77 nM |  |  |  |  | 0.001 mg/kg |  |
| N#Cc1ccc2c(c1)C(=O)N(CCO[N+](=O)[O-])CO2 | 1.28 | 71 nM |  | > 0.3 mg/kg | 26 |  |  |  |
| O=C(NCCO[N+](=O)[O-])c1cccnc1 [NICORANDIL] |  |  |  | 0.16 mg/kg |  | 0.94 mg/kg | 0.047 mg/kg | 3 mg/kg |
| O=[N+]([O-])OCC(CO[N+](=O)[O-])O[N+](=O)[O-] [NITROGLYCERIN] |  | 16 nM |  | 0.0054 mg/kg | 0.01 | 0.545 mg/kg | 0.036 mg/kg |  |

Now from value to compound, other results behind:

| logP [1] | IC50 [4] | IC50 [8] | Compound | ED20 [2] | Selectivity index [3] | ED50 [5] | ED50 [6] | ED50 [7] |
| --- | --- | --- | --- | --- | --- | --- | --- | --- |
|  | 360 nM |  | Cc1cccc2c1OCN(CCO[N+](=O)[O-])C2=O | 0.88 mg/kg | 15 | 0.0582 mg/kg |  |  |
| 2.56 | 37 nM |  | O=C1c2cc(Cl)ccc2OCN1CCO[N+](=O)[O-] | 0.088 mg/kg | 0.87 | 0.107 mg/kg |  |  |
| 2.56 | 70 nM |  | O=C1c2ccc(Cl)cc2OCN1CCO[N+](=O)[O-] | 0.79 mg/kg | 72 |  |  |  |
|  | 125 nM |  | Cc1cccc2c1C(=O)N(CCO[N+](=O)[O-])CO2 | 0.3 mg/kg | 65 | 0.0046 mg/kg | > 0.01 mg/kg |  |
| 2.41 | 110 nM |  | Cc1ccc2c(c1)OCN(CCO[N+](=O)[O-])C2=O | 0.22 mg/kg | 17.5 |  |  |  |
| 1.83 | 230 nM |  | COc1ccc2c(c1)C(=O)N(CCO[N+](=O)[O-])CO2 | > 1 mg/kg | 421 | 0.0051 mg/kg | 0.013 mg/kg | 0.1 mg/kg |
| 2.41 | 35 nM |  | Cc1ccc2c(c1)C(=O)N(CCO[N+](=O)[O-])CO2 | 0.037 mg/kg | 8.6 | 0.006 mg/kg | 0.00041 mg/kg | 0.142 mg/kg |
| 1.83 | 47 nM |  | COc1ccc2c(c1)OCN(CCO[N+](=O)[O-])C2=O | 0.29 mg/kg | 147 | 0.002 mg/kg | > 0.01 mg/kg | > 0.3 mg/kg |
| 1.85 | 94 nM |  | O=C1c2ccccc2OCN1CCO[N+](=O)[O-] [SINITRODIL] | 0.19 mg/kg | 90 | 0.0021 mg/kg |  | 0.118 mg/kg |
